Converted amounts (≈) assume the structure as drawn.
Assays:
Clostridioides difficile [1] = test: Antibacterial activity against Clostridium difficile 4118 ATCC BAA 1870 assessed as bacterial growth inhibition incubated for 48 hrs under anaerobic condition by CLSI protocol-based assay; assay type: functional; conditions: 4118 ATCC BAA 1870, 48 h
How it was run: (§1)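 Broth microdilution following CLSI guidance. Strains pre-grown anaerobically on BHIS agar (BHI plus yeast extract, vitamin K1, hemin) at 37 °C for 48 h. ~10^5 CFU/mL in BHIS broth added to serial compound dilutions. Incubated anaerobically at 37 °C for 48 h. MIC is the lowest concentration showing visible growth inhibition.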

Clostridioides difficile [2] = test: Antibacterial activity against Clostridium difficile VPI 10463 ATCC 43255 assessed as bacterial growth inhibition incubated for 48 hrs under anaerobic condition by CLSI protocol based assay; assay type: functional; conditions: ATCC 43255 VPI 10463, 48 h; how it was run: as §1
Escherichia coli = test: Effect on growth of Escherichia coli ATCC 25922 assessed as bacterial growth inhibition measured after 16 to 18 hrs by CLSI method; assay type: organism-based; conditions: in vivo
How it was run: (§2)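 CLSI microdilution. Colonies from TSA (16-20 h, 37 °C) suspended in PBS to 0.5 McFarland, then diluted in TSB to ~10^5 CFU/mL. Incubated with serial compound dilutions for 16-20 h at 37 °C. MIC is the lowest concentration inhibiting growth.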

HRT-18 cell line = test: Cytotoxicity against human HRT18 cells at > 256 uM measured after 2 hrs by MTS assay; assay type: cell-based; conditions: hrt-18, 2 h
Bifidobacterium bifidum = test: Effect on growth of Bifidobacterium bifidum 212A ATCC 11863 measured after 48 hrs in anerobic conditions by CLSI method; assay type: organism-based; conditions: in vivo
Enterobacter cloacae = test: Effect on growth of Enterobacter cloacae ATCC BAA 1143 assessed as bacterial growth inhibition measured after 16 to 18 hrs grown in tryptic soy medium by CLSI method; assay type: organism-based; conditions: in vivo; how it was run: as §2
Caco-2 = test: Cytotoxicity against human Caco2 cells at > 256 uM measured after 2 hrs by MTS assay; assay type: cell-based; conditions: caco-2, 2 h
[3] = Effect on growth of Lactobacillus crispatus JV-V01 HM 103 measured after 48 hrs in 5% CO2 by CLSI method; conditions: lactobacillus crispatus jv-v01, 48 h
[4] = test system: Lacticaseibacillus paracasei; test: Effect on growth of Lactobacillus casei ATCC 334 measured after 48 hrs in 5% CO2 by CLSI method
[5] = Effect on growth of Lactobacillus gasseri EX336960VC03 HM 400 measured after 48 hrs in 5% CO2 by CLSI method; conditions: lactobacillus gasseri ex336960vc03, 48 h
Vero = test: Cytotoxicity against African green monkey Vero cells at > 256 uM measured after 2 hrs by MTS assay; assay type: cell-based; conditions: chlorocebus sabaeus

Structure (SMILES)	MIC (Clostridioides difficile [1]) [µM]	MIC (Clostridioides difficile [2]) [µM]	further results
CCCc1nc2c([N+](=O)[O-])csc2c(=O)[nH]1	67 (≈ 16 µg/mL)	67 (≈ 16 µg/mL)	
Cc1nc2c([N+](=O)[O-])csc2c(=O)n1-c1cccc(C(=O)O)c1	> 386	193 (≈ 63.9 µg/mL)	
Cc1nc2ccsc2c(=O)[nH]1	> 770	385 (≈ 64 µg/mL)	
O=c1[nH]c(/C=C/c2ccccc2)nc2c([N+](=O)[O-])csc12	13 (≈ 3.89 µg/mL)	52 (≈ 15.6 µg/mL)	
Cc1nc2ccoc2c(=O)[nH]1	> 852	> 852	
Oc1ncnc2ccsc12	420 (≈ 63.9 µg/mL)	840 (≈ 128 µg/mL)	
Cc1nc2c([N+](=O)[O-])csc2c(=O)n1Cc1ccc(C#N)cc1	25 (≈ 8.16 µg/mL)	50 (≈ 16.3 µg/mL)	
Cc1nc(Cl)c2scc([N+](=O)[O-])c2n1	17 (≈ 3.9 µg/mL)	34 (≈ 7.81 µg/mL)	
Cc1nc2c([N+](=O)[O-])csc2c(=O)n1CC(=O)OC(C)(C)C	49 (≈ 15.9 µg/mL)	98 (≈ 31.9 µg/mL)	
O=[N+]([O-])c1csc2c(N3CCOCC3)nc(/C=C/c3ccc(F)cc3)nc12	166 (≈ 64.1 µg/mL)	166 (≈ 64.1 µg/mL)	
Cc1nc2c([N+](=O)[O-])csc2c(=O)n1CC(=O)N1CCOCC1	47 (≈ 15.9 µg/mL)	94 (≈ 31.8 µg/mL)	
CCOC(=O)Cn1c(C)nc2c([N+](=O)[O-])csc2c1=O	54 (≈ 16.1 µg/mL)	54 (≈ 16.1 µg/mL)	
O=c1[nH]c(/C=C/c2ccc([N+](=O)[O-])cc2)nc2c([N+](=O)[O-])csc12	24 (≈ 8.26 µg/mL)	12 (≈ 4.13 µg/mL)	
COc1ccc(Cn2c(C)nc3c([N+](=O)[O-])csc3c2=O)cc1	24 (≈ 7.95 µg/mL)	24 (≈ 7.95 µg/mL)	
Cc1nc2c(C)csc2c(=O)[nH]1	> 710	> 710	
Cc1nc2c([N+](=O)[O-])csc2c(=O)n1CC(=O)N1CCN(C)CC1	91 (≈ 32 µg/mL)	91 (≈ 32 µg/mL)	
O=c1[nH]c(/C=C/c2cccs2)nc2c([N+](=O)[O-])csc12	13 (≈ 3.97 µg/mL)	13 (≈ 3.97 µg/mL)	
O=c1[nH]c(/C=C/c2ccc(Cl)cc2)nc2c([N+](=O)[O-])csc12	6 (≈ 2 µg/mL)	6 (≈ 2 µg/mL)	MIC (Escherichia coli): > 767 µM; Activity (HRT-18 cell line): Non-Toxic; MIC (Bifidobacterium bifidum): > 767 µM; MIC (Enterobacter cloacae): > 767 µM; Activity (Caco-2): Non-Toxic; MIC [3]: > 767 µM; MIC [4]: > 767 µM; MIC [5]: > 767 µM; Activity (Vero): Non-Toxic
Cc1csc2c(O)ncnc12	> 770	> 770	
N#Cc1ccc(/C=C/c2nc3c([N+](=O)[O-])csc3c(=O)[nH]2)cc1	> 197	> 197	
C#Cc1ccc(/C=C/c2nc3c([N+](=O)[O-])csc3c(=O)[nH]2)cc1	6 (≈ 1.94 µg/mL)	12 (≈ 3.88 µg/mL)	
Cc1nc2c(N)cccc2c(=O)[nH]1	> 730	> 730	
O=c1[nH]c(/C=C/c2ccccc2F)nc2c([N+](=O)[O-])csc12	6 (≈ 1.9 µg/mL)	12 (≈ 3.81 µg/mL)	MIC (Escherichia coli): > 807 µM; Activity (HRT-18 cell line): Non-Toxic; MIC (Bifidobacterium bifidum): > 807 µM; MIC (Enterobacter cloacae): > 807 µM; Activity (Caco-2): Non-Toxic; MIC [3]: > 807 µM; MIC [4]: > 807 µM; MIC [5]: > 807 µM; Activity (Vero): Non-Toxic
O=c1[nH]cnc2ccc([N+](=O)[O-])cc12	335 (≈ 64 µg/mL)	335 (≈ 64 µg/mL)	MIC (Escherichia coli): > 700 µM; MIC (Bifidobacterium bifidum): > 700 µM; MIC (Enterobacter cloacae): > 700 µM; MIC [3]: > 700 µM; MIC [4]: > 700 µM; MIC [5]: > 700 µM
O=c1[nH]cnc2c([N+](=O)[O-])csc12	20 (≈ 3.94 µg/mL)	10 (≈ 1.97 µg/mL)	
Cc1nc2c([N+](=O)[O-])coc2c(=O)[nH]1	41 (≈ 8 µg/mL)	41 (≈ 8 µg/mL)	MIC (Escherichia coli): > 700 µM; MIC (Bifidobacterium bifidum): > 700 µM; MIC (Enterobacter cloacae): > 700 µM; MIC [3]: > 700 µM; MIC [4]: > 700 µM; MIC [5]: > 700 µM
O=c1[nH]c(/C=C/c2ccc(O)cc2)nc2c([N+](=O)[O-])csc12	26 (≈ 8.2 µg/mL)	13 (≈ 4.1 µg/mL)	
COc1ccc(-n2c(C)nc3c([N+](=O)[O-])csc3c2=O)cc1	202 (≈ 64.1 µg/mL)	101 (≈ 32 µg/mL)	
